# Experimental data collected from several papers.
# Each line is one published result; the experiments were not run side by side.
# CSF1R: Macrophage colony-stimulating factor 1 receptor (CSF1R, Homo sapiens, UniProt P07333)
# CSF1R autoinhibited: Macrophage colony-stimulating factor 1 receptor, autoinhibited (CSF1R, Homo sapiens, UniProt P07333)
Compound,target,observed,technique,tested at,remaining binding [%]
COc1ncc2cc3ccccc3nc2c1C#N,CSF1R,cell-free assay,competition with immobilised ligand,5 µM,96
COc1cnc(Nc2cccc(S(N)(=O)=O)c2)nc1N1CCN(c2ccccc2)CC1,CSF1R,binding,competition with immobilised ligand,1 µM,100
O=C(c1ccc(Nc2ncc(Cl)c(-c3ccc(Cl)s3)n2)cc1)N1CCC(N2CCCC2)CC1,CSF1R,binding,competition with immobilised ligand,1 µM,5.1
CC1CCCN1c1nccc(-c2cnn3ncccc23)n1 (centres unmarked),CSF1R,binding,,1 µM,100
Cc1nc(NC(=O)N2CCC[C@H]2C(N)=O)sc1-c1ccnc(C(C)(C)C(F)(F)F)c1,CSF1R autoinhibited,binding,competition with immobilised ligand,10 µM,98
Cc1cc(-n2nc(Cc3cc(F)cc(C(F)(F)F)c3)nc2C)ccc1C(N)=O,CSF1R autoinhibited,cell-free assay,competition with immobilised ligand,1 µM,100
Cc1cnc(Nc2ccc(C(=O)N3CCC(N4CCCC4)CC3)cc2)nc1-c1cc2ccccc2s1,CSF1R autoinhibited,binding,competition with immobilised ligand,1 µM,45
COc1ccnn2ncc(-c3ccnc(N(C)C)n3)c12,CSF1R,binding,,1 µM,100
C=CC(=O)N1CCC(C(=O)NCC(=O)N2CCN(c3nc(-c4cnc(N)nc4C(F)F)nc(N4CCOCC4)n3)CC2)CC1,CSF1R autoinhibited,binding,competition with immobilised ligand,1 µM,20
CCOCCn1cc(C(=O)Nc2ccc(-n3nc(-c4cccnc4)cc3C(F)(F)F)cn2)ccc1=O,CSF1R autoinhibited,cell-free assay,competition with immobilised ligand,1 µM,100
Nc1ncc2c(n1)-c1c([nH]c3ccc(C#CC4CC4)cc13)CCCC2,CSF1R autoinhibited,binding,competition with immobilised ligand,1 µM,85
COc1ccc2c(O[C@@H]3C[C@H]4C(=O)N[C@]5(C(=O)O)CC5/C=C\CCCCC[C@H](NC(=O)OC5CCCC5)C(=O)N4C3)cc(-c3csc(NC(=O)C(C)C)n3)nc2c1C (some centres unmarked),CSF1R,cell-free assay,competition with immobilised ligand,1 µM,71
F[C@@H]1CCN(c2nccc(-c3cnn4ncccc34)n2)C1,CSF1R autoinhibited,binding,,1 µM,81
c1cncc(-c2cccc(Nc3nccc(NC4CCCCC4)n3)c2)c1,CSF1R,binding,competition with immobilised ligand,10 µM,0.15
O=C(NCC1CCOCC1)c1n[nH]cc1NC(=O)c1c(F)cccc1F,CSF1R autoinhibited,binding,competition with immobilised ligand,1 µM,62
CN(C)c1ncc(F)c(-c2cnn3ncccc23)n1,CSF1R autoinhibited,binding,,1 µM,69
O=C(NCCCN1CCOCC1)c1ccc(Nc2ncc(Cl)c(-c3ccc(Cl)s3)n2)cc1,CSF1R,binding,competition with immobilised ligand,1 µM,15
Cc1cnn2ncc(-c3ccnc(N(C)C)n3)c2c1,CSF1R,binding,,1 µM,100
CC(C)(C)c1ccc(-c2nc(CBr)nn2-c2cccc(O)c2)cc1,CSF1R,cell-free assay,competition with immobilised ligand,10 µM,98
C[C@@H]1CN(c2ccc3ncc(-c4ccc5[nH]nc(C6CC6)c5c4)n3n2)C[C@H](C)O1,CSF1R,binding,competition with immobilised ligand,0.5 µM,100
O=C(NCCCN1CCOCC1)c1ccc(Nc2nccc(-c3cc4ccccc4s3)n2)cc1,CSF1R autoinhibited,binding,competition with immobilised ligand,1 µM,83
CCN1CCN(Cc2ccc(C(=O)Nc3ccc(C)c(Oc4ccc5c(c4)CC(=O)N5)c3)cc2C(F)(F)F)CC1,CSF1R,binding,competition with immobilised ligand,1 µM,2
O=C(Nc1c[nH]nc1C(=O)NC1CCNCC1)c1cc(F)cc(F)c1,CSF1R autoinhibited,binding,competition with immobilised ligand,1 µM,90
COc1cnc(Nc2cccc(S(N)(=O)=O)c2)nc1N1CCN(c2ccccc2)C(=O)C1,CSF1R autoinhibited,binding,competition with immobilised ligand,1 µM,87
O=C(c1ccc(Nc2nccc(-c3cc4ccccc4s3)n2)cc1)N1CCC(N2CCCC2)CC1,CSF1R,binding,competition with immobilised ligand,1 µM,42
CN([C@@H]1CCc2c(CC(=O)O)c3cc(S(C)(=O)=O)ccc3n2C1)S(=O)(=O)c1ccc(F)cc1,CSF1R autoinhibited,cell-free assay,competition with immobilised ligand,1 µM,93
CNC(=O)[C@@H]1CC[C@@H](n2c(-c3ccc4cnccc4c3)nc3ccc(C(=O)NCc4cccc(C(N)=O)c4)cc32)C1,CSF1R autoinhibited,binding,competition with immobilised ligand,1 µM,80
CC(=O)c1c(NS(C)(=O)=O)c2cc(-c3ccc(Cl)cc3)c(-c3ccc(Cl)cc3Cl)nc2n(C)c1=O,CSF1R,cell-free assay,competition with immobilised ligand,1 µM,100
O=C(c1ccc(Nc2ncc(Cl)c(-c3cc4ccccc4s3)n2)cc1)N1CCC(N2CCCC2)CC1,CSF1R,binding,competition with immobilised ligand,1 µM,24
O=C(O)[C@H]1[C@H](Cn2nnc3ccccc3c2=O)CC[C@@H]1C(=O)c1ccc(OCCC2CCOCC2)cc1,CSF1R autoinhibited,cell-free assay,competition with immobilised ligand,1 µM,100
C[C@H]1CCN(c2nccc(-c3cnn4ncccc34)n2)C1,CSF1R autoinhibited,binding,,1 µM,75
CC(=O)C1=C(C)N(c2cccc(C(F)(F)F)c2)C(=O)N[C@@H]1c1ccc(C#N)nc1,CSF1R autoinhibited,cell-free assay,competition with immobilised ligand,1 µM,100
N[C@H]1CCN(c2nccc(-c3cnn4ncccc34)n2)C1,CSF1R,binding,,1 µM,100
CC(=O)Nc1c(C(C)=O)c(=O)n(C)c2nc(-c3ccc(Cl)cc3Cl)c(-c3ccc(Cl)cc3)cc12,CSF1R,cell-free assay,competition with immobilised ligand,1 µM,100
C[C@@H](c1ccc(-n2cnc3c(N)ncnc32)cc1)N1CCc2nn(C)c(Cc3ccccc3)c2C1=O,CSF1R autoinhibited,binding,competition with immobilised ligand,0.1 µM,81
